Results reported in the M2OR odorant receptor database.

Target: T1, OR4A5 (Homo sapiens) (UniProt Q8NH83)
T1 sequence (whole entry): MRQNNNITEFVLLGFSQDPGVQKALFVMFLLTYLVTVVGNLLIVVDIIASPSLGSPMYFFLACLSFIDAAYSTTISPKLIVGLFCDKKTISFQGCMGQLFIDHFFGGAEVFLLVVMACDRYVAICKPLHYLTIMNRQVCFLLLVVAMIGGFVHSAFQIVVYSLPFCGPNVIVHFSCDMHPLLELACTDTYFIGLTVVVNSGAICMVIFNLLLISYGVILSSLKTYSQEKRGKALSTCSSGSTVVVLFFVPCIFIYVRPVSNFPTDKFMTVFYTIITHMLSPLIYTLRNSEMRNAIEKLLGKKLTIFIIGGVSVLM
Conditions: stereoisomer not certain
Outline: (§1)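 Each entry records the cell line, G-protein, co-transfected protein and tags used. Methods varied with the source, often transient luciferase assays in mammalian cell lines. A receptor–molecule pair is called responsive (active) if the original authors judged its signal statistically different from baseline and non-responsive (inactive) otherwise.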

Odorant receptor agonist call, inactive:
CC1=NC(C)C(C)S1 (stereo not given)
CCCC(S)CCOC(C)=O (stereo not given)
CC1CCCCCCCCCCCCC(=O)C1 (stereo not given)
CC1=C(O)C(=O)C(C)O1 (stereo not given)
Cc1cnc(C)c(C)n1
CC(CO)CS (stereo not given)
CCCCC(S)C(C)CO (stereo not given)
CCCCCC(=O)C(C)C(C)=O (stereo not given)
CCCCCCC=CCCC=O
CCC1OC(C)=C(O)C1=O (stereo not given)
CCC(S)C(C)CO (stereo not given)
CCCCCC(S)C(C)CO (stereo not given)
CCC1OC(=O)C(O)=C1C (stereo not given)
CC(=O)c1c(C)c([N+](=O)[O-])c(C(C)(C)C)c([N+](=O)[O-])c1C
CC1=C(O)C(=O)OC1C (stereo not given)

Target: T2, OR4B1 (Homo sapiens) (UniProt Q8NGF8)
T2 sequence (whole entry): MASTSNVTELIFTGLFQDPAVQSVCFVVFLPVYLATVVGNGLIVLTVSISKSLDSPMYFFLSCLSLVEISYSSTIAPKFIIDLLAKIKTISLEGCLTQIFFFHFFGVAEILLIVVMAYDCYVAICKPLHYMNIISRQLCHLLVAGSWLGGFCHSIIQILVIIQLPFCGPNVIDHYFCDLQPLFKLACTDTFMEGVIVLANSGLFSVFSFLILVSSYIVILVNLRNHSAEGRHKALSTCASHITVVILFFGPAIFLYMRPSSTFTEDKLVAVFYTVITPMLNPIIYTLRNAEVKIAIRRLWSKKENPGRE
Conditions: stereoisomer not certain
Outline: as §1

Odorant receptor agonist call, inactive:
CC1=NC(C)C(C)S1 (stereo not given)
CCCC(S)CCOC(C)=O (stereo not given)
CC1CCCCCCCCCCCCC(=O)C1 (stereo not given)
CC1=C(O)C(=O)C(C)O1 (stereo not given)
Cc1cnc(C)c(C)n1
CC(CO)CS (stereo not given)
CCCCC(S)C(C)CO (stereo not given)
CCCCCC(=O)C(C)C(C)=O (stereo not given)
CCCCCCC=CCCC=O
CCC1OC(C)=C(O)C1=O (stereo not given)
CCC(S)C(C)CO (stereo not given)
CCCCCC(S)C(C)CO (stereo not given)
CCC1OC(=O)C(O)=C1C (stereo not given)
CC(=O)c1c(C)c([N+](=O)[O-])c(C(C)(C)C)c([N+](=O)[O-])c1C
CC1=C(O)C(=O)OC1C (stereo not given)

Target: T3, OR4C11 (Homo sapiens) (UniProt Q6IEV9)
T3 sequence (whole entry): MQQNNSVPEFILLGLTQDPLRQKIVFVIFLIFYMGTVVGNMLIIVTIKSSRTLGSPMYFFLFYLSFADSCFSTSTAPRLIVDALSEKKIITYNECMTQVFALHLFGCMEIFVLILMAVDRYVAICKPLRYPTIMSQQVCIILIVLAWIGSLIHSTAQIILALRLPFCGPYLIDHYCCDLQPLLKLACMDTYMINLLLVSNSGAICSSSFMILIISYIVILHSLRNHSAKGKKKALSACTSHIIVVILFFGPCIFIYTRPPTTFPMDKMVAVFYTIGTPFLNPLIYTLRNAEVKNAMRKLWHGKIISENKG
Conditions: stereoisomer not certain
Outline: as §1

Odorant receptor agonist call, inactive:
CC1=NC(C)C(C)S1 (stereo not given)
CCCC(S)CCOC(C)=O (stereo not given)
CC1CCCCCCCCCCCCC(=O)C1 (stereo not given)
CC1=C(O)C(=O)C(C)O1 (stereo not given)
Cc1cnc(C)c(C)n1
CC(CO)CS (stereo not given)
CCCCC(S)C(C)CO (stereo not given)
CCCCCC(=O)C(C)C(C)=O (stereo not given)
CCCCCCC=CCCC=O
CCC1OC(C)=C(O)C1=O (stereo not given)
CCC(S)C(C)CO (stereo not given)
CCCCCC(S)C(C)CO (stereo not given)
CCC1OC(=O)C(O)=C1C (stereo not given)
CC(=O)c1c(C)c([N+](=O)[O-])c(C(C)(C)C)c([N+](=O)[O-])c1C
CC1=C(O)C(=O)OC1C (stereo not given)

Target: OR4C12 (Homo sapiens) (UniProt Q96R67)
Sequence (Q96R67 whole entry): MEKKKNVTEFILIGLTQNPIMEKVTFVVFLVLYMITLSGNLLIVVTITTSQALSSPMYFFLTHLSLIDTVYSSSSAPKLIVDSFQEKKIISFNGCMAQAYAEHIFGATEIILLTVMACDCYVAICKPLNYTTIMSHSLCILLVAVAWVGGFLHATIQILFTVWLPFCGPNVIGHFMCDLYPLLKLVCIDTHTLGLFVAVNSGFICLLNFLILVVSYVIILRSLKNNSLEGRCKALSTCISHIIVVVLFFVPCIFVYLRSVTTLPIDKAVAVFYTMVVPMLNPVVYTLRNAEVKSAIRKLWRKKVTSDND
Conditions: stereoisomer not certain
Outline: as §1

Odorant receptor agonist call, inactive:
CC1=NC(C)C(C)S1 (stereo not given)
CCCC(S)CCOC(C)=O (stereo not given)
CC1CCCCCCCCCCCCC(=O)C1 (stereo not given)
CC1=C(O)C(=O)C(C)O1 (stereo not given)
Cc1cnc(C)c(C)n1
CC(CO)CS (stereo not given)
CCCCC(S)C(C)CO (stereo not given)
CCCCCC(=O)C(C)C(C)=O (stereo not given)
CCCCCCC=CCCC=O
CCC1OC(C)=C(O)C1=O (stereo not given)
CCC(S)C(C)CO (stereo not given)
CCCCCC(S)C(C)CO (stereo not given)
CCC1OC(=O)C(O)=C1C (stereo not given)
CC(=O)c1c(C)c([N+](=O)[O-])c(C(C)(C)C)c([N+](=O)[O-])c1C
CC1=C(O)C(=O)OC1C (stereo not given)
